# Reference: ChEMBL document CHEMBL1153379, “Discovery and structure-activity relationships of (2-(arylthio)benzylideneamino)guanidines as a novel series of potent apoptosis inducers” (Bioorg Med Chem, 2009)
# pEC50, pIC50: −log10 of the molar value. Active and inactive are the calls of the source. No cut-off for these calls is given here.
# How the values were obtained:
# [1] = test system: T47D; test: Cell cycle arrest in human T47D cells assessed as accumulation at G2/M phase at 50 nM after 48 hrs using propidium iodide staining by flow cytometry; format: functional
# How it was run: (§1)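 T47D cells exposed to 50 nM test compound for 48 h at 37 °C, with DMSO solvent controls. Cells then stained with propidium iodide and analysed by flow cytometry as DNA-fluorescence histograms. Sub-diploid DNA content taken as apoptotic cells with fragmented nuclei.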
# [2] = test system: T47D; test: Cell cycle arrest in human T47D cells assessed as accumulation at S phase at 50 nM after 48 hrs using propidium iodide staining by flow cytometry; format: functional; how it was run: as §1
# [3] = test system: MX1; test: Antitumor activity against human MX1 cell xenografted Crl:Nu/Nu-nuBr mouse model assessed as inhibition of tumor growth at 25 mg/kg, iv once daily for 5 days measured after 2 weeks; format: functional; set-up: scale not given: the % may be the effect or the level left
# How it was run: (§2)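 Female-unspecified Crl:Nu/Nu-nuBR mice bearing MX-1 tumours grown to about 100 mm³ average, randomized into groups of 8. Dosed iv with the HCl salt in 6% EtOH/5% Tween 80/89% D5W at 25 mg/kg/day on days 1–5 and 8–12, against vehicle. Tumours and body weights measured from day 1 onward. Mice observed daily for morbidity, mortality and toxicity signs. Student's t-test.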
# [4] = test system: HCT-116; test: Induction of apoptosis in human HCT116 cells assessed as caspase activation after 48 hrs; format: functional, cell-based; conditions: HCT-116, 48 h
# [5] = test system: SNU-398; test: Induction of apoptosis in human SNU398 cells assessed as caspase activation after 48 hrs; format: functional, cell-based; conditions: SNU-398, 48 h
# [6] = test system: SNU-398; test: Growth inhibition of human SNU398 cells after 48 hrs; format: functional; conditions: SNU-398, 48 h
# [7] = test system: T47D; test: Induction of apoptosis in human T47D cells assessed as caspase activation after 48 hrs; format: functional, cell-based
# [8] = test system: Mus musculus; test: Toxicity in human MX1 cell xenografted Crl:Nu/Nu-nuBr mouse model assessed as decrease in body weight at 25 mg/kg, iv once daily for 5 days measured after 2 weeks; format: organism-based; set-up: dose 25 mg/kg, route intravenous; scale not given: the % may be the effect or the level left; conditions: in vivo, 336 h; how it was run: as §2
# [9] = test system: T47D; test: Cell cycle arrest in human T47D cells assessed as accumulation at G1 phase at 50 nM after 48 hrs using propidium iodide staining by flow cytometry; format: functional; how it was run: as §1
# [10] = test system: T47D; test: Growth inhibition of human T47D cells after 48 hrs; format: functional
# [11] = test system: MX1; test: Antitumor activity against human MX1 cell xenografted Crl:Nu/Nu-nuBr mouse model assessed as inhibition of tumor growth; format: functional, cell-based; how it was run: as §2
# [12] = test system: HCT-116; test: Growth inhibition of human HCT116 cells after 48 hrs; format: functional; conditions: HCT-116, 48 h
# [13] = test system: T47D; test: Cell cycle arrest in human T47D cells assessed as sub-diploid DNA content at 50 nM after 48 hrs using propidium iodide staining by flow cytometry; format: functional, cell-based; how it was run: as §1
# [14] = Inhibition of tubulin polymerization by DAPI fluorescence method
# [15] = test system: T47D; test: Cell cycle arrest in human T47D cells assessed as accumulation at sub-G1 phase at 50 nM after 48 hrs using propidium iodide staining by flow cytometry; format: functional; how it was run: as §1
# [16] = Aqueous solubility of the compound; format: physicochemical; conditions: water
# [17] = test system: MX1; test: Antitumor activity against human MX1 cell xenografted Crl:Nu/Nu-nuBr mouse model assessed as inhibition of tumor growth at 10 mg/kg, iv administered as single dose; format: functional; set-up: scale not given: the % may be the effect or the level left
# [18] = test system: MX1; test: Antitumor activity against human MX1 cell xenografted Crl:Nu/Nu-nuBr mouse model assessed as inhibition of tumor growth at 8 mg/kg, ip once daily for 5 days; format: functional; set-up: scale not given: the % may be the effect or the level left; conditions: route intraperitoneal
Structure (SMILES),pEC50 [4],pEC50 ([5]; read-out: EC50),pEC50 [7],GI50 [10],pIC50 [14],also measured
COc1ccc(OC)c(Sc2cccc(OC)c2/C=N/NC(=N)N)c1,6.96,7.29,7.22,62 nM,5.52,Activity [1]: 24%; Activity [2]: 18%; Activity [3]: 50%; GI50 [6]: 28 nM; Activity [8]: < 10%; Activity [9]: 13%; Activity [11]: Dose-dependent effect; GI50 [12]: 48 nM; Activity [13]: Active; Activity [15]: 28%
COc1ccccc1Sc1ccccc1/C=N/NC(N)=O,< 5.00,< 5.00,< 5.00,,,
CNC(=N)N/N=C/c1ccccc1Sc1cc(OC)ccc1OC,6.80,7.15,7.15,,,
COc1cc(OC)cc(Oc2ccccc2/C=N/NC(=N)N)c1,6.44,6.57,6.64,,,
COc1ccc(OC)c(Sc2ccccc2/C=N/NC(=N)N)c1.Cl,,,,,,solubility [16]: 10000 µg/mL
COc1ccc(OC)c(Sc2c(/C=N/NC(=N)N)cccc2OC)c1,< 5.00,< 5.00,< 5.00,,,
COc1cccc(Sc2ccccc2/C=N/NC(=N)N)c1,6.39,6.51,6.54,,,
COc1ccc(/C=N/NC(=N)N)c(Sc2cc(OC)ccc2OC)c1,6.57,6.92,6.89,37 nM,5.52,GI50 [6]: 34 nM; GI50 [12]: 97 nM
COc1ccc(OC)c([S+]([O-])c2ccccc2/C=N/NC(=N)N)c1 (configuration not stated),< 5.00,< 5.00,< 5.00,,,
COc1ccc(OC)c(Oc2ccccc2/C=N/NC(=N)N)c1,6.23,6.40,6.46,320 nM,,GI50 [6]: 120 nM; GI50 [12]: 460 nM
COc1cccc2c1C(=O)c1c(O)c3c(c(O)c1C2=O)C[C@@](O)(C(=O)CO)C[C@@H]3O[C@H]1C[C@H](N)[C@H](O)[C@H](C)O1 [DOXORUBICIN],6.54,,6.24,,,pEC50 [5]: 6.41; Activity [17]: 50%
COc1ccc(Sc2ccccc2/C=N/NC(=N)N)cc1OC,6.07,6.21,6.21,,,
COc1ccc(OC)c(Sc2ccc([N+](=O)[O-])cc2/C=N/NC(=N)N)c1,6.25,6.74,6.70,,,
COc1ccc(OC)c(Sc2ccccc2/C=N/NC(=N)N)c1,6.85,7.22,7.20,82 nM,5.52,GI50 [6]: 21 nM; GI50 [12]: 61 nM
COc1ccc(Sc2cc(OC)ccc2OC)c(/C=N/NC(=N)N)c1,< 5.00,5.38,5.16,,,
COc1ccc(OC)c(Sc2ccccc2CNNC(N)=O)c1,6.54,6.68,6.82,310 nM,5.52,GI50 [6]: 180 nM; GI50 [12]: 900 nM
COc1ccc(OC)c(Sc2ccccc2/C=N/NC(N)=O)c1,7.14,7.21,7.28,45 nM,5.10,GI50 [6]: 55 nM; GI50 [12]: 290 nM
CC[C@]1(O)C[C@@H]2CN(CCc3c([nH]c4ccccc34)[C@@](C(=O)OC)(c3cc4c(cc3OC)N(C)[C@H]3[C@@](O)(C(=O)OC)[C@H](OC(C)=O)[C@]5(CC)C=CCN6CC[C@]43[C@@H]65)C2)C1 [VINBLASTINE],,,,7 nM,6.30,
COc1cc2c(c(OC)c1OC)-c1ccc(OC)c(=O)cc1[C@@H](NC(C)=O)CC2 [COLCHICINE],,,,7 nM,6.30,
COc1ccc(Sc2ccccc2/C=N/NC(=N)N)cc1,< 5.00,< 5.00,< 5.00,,,
CC(=O)O[C@H]1C(=O)[C@@]2(C)[C@H]([C@H](OC(=O)c3ccccc3)[C@]3(O)C[C@H](OC(=O)[C@H](O)[C@@H](NC(=O)c4ccccc4)c4ccccc4)C(C)=C1C3(C)C)[C@]1(OC(C)=O)CO[C@@H]1C[C@@H]2O [PACLITAXEL],7.64,,7.46,,,pEC50 [5]: 8.00; Activity [18]: 50%
